# Source: ChEMBL document CHEMBL1132785, “Optimising inhibitors of trypanothione reductase using solid-phase chemistry” (Bioorg Med Chem Lett, 2000)
# Target: Trypanothione reductase (Trypanosoma cruzi, UniProt P28593)
# Assay: The compound was evaluated for inhibition of trypanothione reductase enzyme
# Summary of the method: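 Substrate oxidised trypanothione at six levels spanning 0.25–5 × Km, with inhibitor at four experimentally chosen concentrations. Each condition run in triplicate. Ki obtained by fitting rates to the noncompetitive inhibition equation v = Vmax[S]/(1+[I]/Ki)/(Km+[S]).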
# Sequence of Trypanothione reductase (P28593 whole entry): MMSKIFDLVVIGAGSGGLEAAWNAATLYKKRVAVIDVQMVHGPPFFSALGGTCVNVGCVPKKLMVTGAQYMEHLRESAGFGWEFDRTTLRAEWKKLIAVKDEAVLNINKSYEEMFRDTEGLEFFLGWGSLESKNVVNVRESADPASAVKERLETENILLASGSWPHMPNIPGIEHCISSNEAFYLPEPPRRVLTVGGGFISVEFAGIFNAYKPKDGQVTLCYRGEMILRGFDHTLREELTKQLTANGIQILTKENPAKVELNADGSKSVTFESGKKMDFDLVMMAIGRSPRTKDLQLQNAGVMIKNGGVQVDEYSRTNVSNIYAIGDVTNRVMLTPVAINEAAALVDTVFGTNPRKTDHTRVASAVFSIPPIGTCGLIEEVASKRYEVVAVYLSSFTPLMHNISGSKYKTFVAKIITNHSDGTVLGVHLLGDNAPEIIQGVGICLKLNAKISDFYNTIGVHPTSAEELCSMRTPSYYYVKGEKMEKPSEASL
row,SMILES,Ki [nM]
1,O=C(CCc1ccc(O)c(O)c1)NCCCNCCCCNCCCNC(=O)CCc1ccc(O)c(O)c1 [KUKOAMINE A],1390
2,O=C(CCCc1c[nH]c2ccccc12)NCCCNCCCCNCCCNC(=O)CCCc1c[nH]c2ccccc12,1260
3,O=C(Cc1c[nH]c2ccccc12)NCCCNCCCCNCCCNC(=O)Cc1c[nH]c2ccccc12,390

# Further compounds by falling Ki, results first:
row,Ki [nM],SMILES
1,850,O=C(NCCCCNCCCNC(=O)c1cnc2cc(C(F)(F)F)ccc2c1O)c1cnc2cc(C(F)(F)F)ccc2c1O
2,750,O=C(NCCCNCCCCNCCCNC(=O)c1cnc2cc(C(F)(F)F)ccc2c1O)c1cnc2cc(C(F)(F)F)ccc2c1O
3,350,O=C(CCc1c[nH]c2ccccc12)NCCCNCCCCNCCCNC(=O)CCc1c[nH]c2ccccc12
4,280,COc1ccc2[nH]cc(CC(=O)NCCCNCCCCNCCCNC(=O)Cc3c[nH]c4ccc(OC)cc34)c2c1
5,76,O=C(Cc1c[nH]c2ccc(Br)cc12)NCCCNCCCCNCCCNC(=O)Cc1c[nH]c2ccc(Br)cc12
